For data set [1], the system named is Liver microsomes. Description: Metabolic stability in human liver microsomes. The class given is ADME, Microsome. Put shortly:
(§1)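 Human or rat liver microsomes incubated with compound for 15 min at 37 °C; result expressed as percent of intact compound remaining.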

The test system of data set [2] is Liver microsomes. Description: Metabolic stability in rat liver microsomes. Format: ADME, Microsome. Put shortly:
as §1
A general note: Microsomes from liver hold many membrane-bound enzymes, among them those of drug oxidation.

The nature of data set [3]: Cmax in rat at 10 mg/kg, po. The class given is ADME, organism-based. Also noted: dose 10 mg/kg, route oral. Conditions: in vivo. Summed up: (§2)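 Rats dosed orally at 10 mg/kg; compound given as the sodium salt where specified.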
Data set [4] can be described thus: AUC (0 to 4 hrs) in rat at 10 mg/kg, po. The class given is ADME, organism-based. The following applies: plasma. Also noted: time < 4 hr, dose 10 mg/kg, route oral. Put shortly:
as §2

A short description of data set [5]: Half life in rat at 10 mg/kg, iv and 10 mg/kg, po. Format: ADME, organism-based. The following applies: in vivo. Summed up:
(§3)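 Rats dosed at 10 mg/kg iv and 10 mg/kg po, compound given as the sodium salt.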

The nature of data set [6]: Total clearance in rat at 10 mg/kg, iv and 10 mg/kg, po. The class given is ADME, organism-based. The following applies: in vivo. Put shortly: as §3
Data set [7] can be described thus: Volume of distribution at steady state in rat at 10 mg/kg, iv and 10 mg/kg, po. The class given is ADME, organism-based. The following applies: in vivo, read-out: Vdss. Summed up:
as §3

Data set [8] can be described thus: Oral bioavailability in rat at 10 mg/kg. Format: ADME, organism-based. Conditions: in vivo. Put shortly: as §2
Data set [9] concerns the target T1, Prostaglandin E2 receptor EP1 subtype (Mus musculus, UniProt P35375).
T1 sequence (P35375 whole entry): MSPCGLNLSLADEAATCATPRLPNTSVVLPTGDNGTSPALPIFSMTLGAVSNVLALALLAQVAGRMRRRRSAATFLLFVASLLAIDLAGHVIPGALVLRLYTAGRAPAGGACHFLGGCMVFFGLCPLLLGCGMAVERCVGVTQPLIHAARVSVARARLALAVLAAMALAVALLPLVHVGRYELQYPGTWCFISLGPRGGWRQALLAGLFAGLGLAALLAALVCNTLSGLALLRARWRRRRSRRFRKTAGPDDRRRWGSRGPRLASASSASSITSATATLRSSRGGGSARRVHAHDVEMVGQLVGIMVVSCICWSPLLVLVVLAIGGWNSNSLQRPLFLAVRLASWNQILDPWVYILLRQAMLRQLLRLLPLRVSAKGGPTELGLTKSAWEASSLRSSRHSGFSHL
Briefly: Displacement of [3H]PGE2 from mouse EP1 receptor expressed in CHO cells by liquid scintillation counting. The class given is cell-based. Summed up: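 Membranes from CHO cells stably expressing mEP1, incubated with 2.5 nM [3H]PGE2 and varied test compound concentrations. Buffer: 10 mM KH2PO4-KOH, 1 mM EDTA, 10 mM MgCl2, 0.1 mM NaCl, pH 6.0. Run at 25 °C for 20 min. Filtered on GF/B and washed ice-cold before scintillation counting. Nonspecific binding measured with excess cold PGE2. IC50 from regression; Ki via the Cheng–Prusoff form.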

In data set [10] the target is Prostaglandin E2 receptor EP2 subtype (Mus musculus, UniProt Q62053). Briefly: Displacement of [3H]PGE2 from mouse EP2 receptor expressed in CHO cells by liquid scintillation counting. Format: cell-based. Summed up: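 Membranes from CHO cells stably expressing the receptor, incubated with 2.5 nM [3H]PGE2 plus test compound over a concentration range. Buffer: 10 mM KH2PO4-KOH, 1 mM EDTA, 10 mM MgCl2, 0.1 mM NaCl, pH 6.0. Run at 25 °C for 60 min. Stopped by GF/B filtration with ice-cold buffer wash, then scintillation counted. Excess unlabeled PGE2 defined nonspecific binding. IC50 taken from the regression curve; Ki = IC50/(1+[L]/Kd).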
Sequence of Prostaglandin E2 receptor EP2 subtype (Q62053 whole entry): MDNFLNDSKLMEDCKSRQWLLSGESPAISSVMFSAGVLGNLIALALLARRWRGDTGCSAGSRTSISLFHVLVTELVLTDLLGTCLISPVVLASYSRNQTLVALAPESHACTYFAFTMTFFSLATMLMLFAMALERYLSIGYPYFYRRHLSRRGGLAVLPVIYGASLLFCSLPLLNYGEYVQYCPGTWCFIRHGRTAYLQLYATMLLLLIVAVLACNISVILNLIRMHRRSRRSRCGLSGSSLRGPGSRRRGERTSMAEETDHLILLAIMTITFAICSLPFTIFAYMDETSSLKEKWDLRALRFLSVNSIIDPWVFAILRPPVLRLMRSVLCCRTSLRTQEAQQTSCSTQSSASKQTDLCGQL
A general note: In a radioligand displacement assay an active substance lowers the binding of a labelled ligand.

The target of data set [11] is T2, Prostaglandin E2 receptor EP3 subtype (Mus musculus, UniProt P30557).
T2 sequence (P30557 whole entry): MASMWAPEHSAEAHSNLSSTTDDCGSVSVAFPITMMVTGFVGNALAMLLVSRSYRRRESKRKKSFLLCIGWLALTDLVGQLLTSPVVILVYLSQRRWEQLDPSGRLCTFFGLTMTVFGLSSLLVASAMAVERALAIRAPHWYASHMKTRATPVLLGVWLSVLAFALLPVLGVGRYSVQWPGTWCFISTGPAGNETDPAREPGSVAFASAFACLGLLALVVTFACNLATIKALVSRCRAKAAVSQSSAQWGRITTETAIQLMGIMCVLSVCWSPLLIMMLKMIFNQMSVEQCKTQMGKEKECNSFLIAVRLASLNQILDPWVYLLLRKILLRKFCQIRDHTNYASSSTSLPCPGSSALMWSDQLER
Briefly: Displacement of [3H]PGE2 from mouse EP3 receptor expressed in CHO cells by liquid scintillation counting. Format: cell-based. Put shortly: (§4)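 Mouse EP3α and EP4 CHO membrane binding: 2.5 nM [3H]PGE2 with graded test compound in pH 6.0 KH2PO4-KOH buffer (1 mM EDTA, 10 mM MgCl2, 0.1 mM NaCl), 60 min at 25 °C. Bound ligand collected on GF/B filters, washed with cold buffer, counted by liquid scintillation. Excess unlabeled PGE2 gave nonspecific binding. Ki derived from regression IC50, [L] and Kd.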

Data set [12] concerns the target Prostaglandin E2 receptor EP4 subtype (Mus musculus, UniProt P32240). Briefly: Displacement of [3H]PGE2 from mouse EP4 receptor expressed in CHO cells by liquid scintillation counting. The class given is cell-based. Put shortly:
as §4

Data set [13] addresses T2, Prostaglandin E2 receptor EP3 subtype. Description: Antagonist activity at mouse EP3alpha receptor expressed in CHo cells assessed as inhibition of PGE2-stimulated intracellular calcium concentration. The class given is functional, cell-based. Summed up: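 CHO cells expressing mEP3α were plated at 1×10^4 cells/well and grown 2 days in 10% FBS/αMEM at 37 °C, 5% CO2. Cells were loaded 1 h with 5 µM Fura-2/AM, 20 µM indomethacin and 2.5 mM probenecid. Assay buffer was HBSS with 0.1% BSA, 2 µM indomethacin, 2.5 mM probenecid and 10 mM HEPES, with 1 h dark equilibration at room temperature. Test compound was added with 10 nM PGE2; fluorescence read at 340/380 nm excitation, 500 nm emission. IC50 from percent inhibition of the PGE2 Ca2+ peak.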

The next data set concerns the target T3, Cytochrome P450 1A2 (Homo sapiens, UniProt P05177).
T3 sequence (P05177 whole entry): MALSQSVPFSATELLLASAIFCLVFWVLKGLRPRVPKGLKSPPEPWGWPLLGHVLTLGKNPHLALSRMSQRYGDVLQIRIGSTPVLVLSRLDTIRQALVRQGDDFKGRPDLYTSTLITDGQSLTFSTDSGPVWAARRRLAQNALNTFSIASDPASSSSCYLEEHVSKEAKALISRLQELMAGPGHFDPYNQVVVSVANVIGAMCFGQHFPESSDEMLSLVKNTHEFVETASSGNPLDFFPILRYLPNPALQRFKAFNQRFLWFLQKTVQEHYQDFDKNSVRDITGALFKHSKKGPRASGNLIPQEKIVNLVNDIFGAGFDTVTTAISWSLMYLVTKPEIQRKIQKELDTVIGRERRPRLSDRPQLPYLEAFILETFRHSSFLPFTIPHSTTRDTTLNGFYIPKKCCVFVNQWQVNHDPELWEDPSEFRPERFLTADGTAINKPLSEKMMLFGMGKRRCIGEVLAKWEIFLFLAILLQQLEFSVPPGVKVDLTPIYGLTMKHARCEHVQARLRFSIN
Description: Inhibition of CYP1A2. The class given is ADME.

The target of the next data set is Cytochrome P450 2C9 (Homo sapiens, UniProt P11712). Briefly: Inhibition of CYP2C9. The class given is ADME.
Sequence of Cytochrome P450 2C9 (P11712 whole entry): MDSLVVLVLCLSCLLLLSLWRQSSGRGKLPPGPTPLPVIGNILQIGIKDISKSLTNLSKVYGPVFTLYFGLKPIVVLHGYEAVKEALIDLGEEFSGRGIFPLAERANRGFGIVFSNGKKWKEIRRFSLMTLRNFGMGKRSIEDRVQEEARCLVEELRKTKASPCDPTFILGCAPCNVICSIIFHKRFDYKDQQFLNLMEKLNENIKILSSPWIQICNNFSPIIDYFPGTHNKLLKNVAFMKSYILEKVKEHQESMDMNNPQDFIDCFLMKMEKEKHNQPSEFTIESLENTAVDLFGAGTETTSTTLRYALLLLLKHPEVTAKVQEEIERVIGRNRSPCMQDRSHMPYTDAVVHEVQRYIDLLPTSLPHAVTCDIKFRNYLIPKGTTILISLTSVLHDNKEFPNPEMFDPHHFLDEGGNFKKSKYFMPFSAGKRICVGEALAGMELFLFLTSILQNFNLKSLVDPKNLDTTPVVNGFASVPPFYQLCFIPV
In a further data set the target is Cytochrome P450 2C19 (Homo sapiens, UniProt P33261). Description: Inhibition of CYP2C19. Format: ADME.
Sequence of Cytochrome P450 2C19 (P33261 whole entry): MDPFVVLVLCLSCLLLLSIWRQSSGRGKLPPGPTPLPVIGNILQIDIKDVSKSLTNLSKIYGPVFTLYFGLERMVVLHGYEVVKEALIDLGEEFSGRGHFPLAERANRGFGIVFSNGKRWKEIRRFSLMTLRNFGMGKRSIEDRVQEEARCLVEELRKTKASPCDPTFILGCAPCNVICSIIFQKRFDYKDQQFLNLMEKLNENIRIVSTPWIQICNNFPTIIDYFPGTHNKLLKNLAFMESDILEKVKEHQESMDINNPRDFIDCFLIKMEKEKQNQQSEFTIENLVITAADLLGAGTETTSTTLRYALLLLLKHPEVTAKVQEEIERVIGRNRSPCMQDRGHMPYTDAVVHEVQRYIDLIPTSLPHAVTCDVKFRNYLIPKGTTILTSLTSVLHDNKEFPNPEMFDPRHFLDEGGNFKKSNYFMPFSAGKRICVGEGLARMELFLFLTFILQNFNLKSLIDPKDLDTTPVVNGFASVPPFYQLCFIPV
In a further data set the target is Cytochrome P450 2D6 (Homo sapiens, UniProt P10635). Description: Inhibition of CYP2D6. The class given is ADME.
Sequence of Cytochrome P450 2D6 (P10635 whole entry): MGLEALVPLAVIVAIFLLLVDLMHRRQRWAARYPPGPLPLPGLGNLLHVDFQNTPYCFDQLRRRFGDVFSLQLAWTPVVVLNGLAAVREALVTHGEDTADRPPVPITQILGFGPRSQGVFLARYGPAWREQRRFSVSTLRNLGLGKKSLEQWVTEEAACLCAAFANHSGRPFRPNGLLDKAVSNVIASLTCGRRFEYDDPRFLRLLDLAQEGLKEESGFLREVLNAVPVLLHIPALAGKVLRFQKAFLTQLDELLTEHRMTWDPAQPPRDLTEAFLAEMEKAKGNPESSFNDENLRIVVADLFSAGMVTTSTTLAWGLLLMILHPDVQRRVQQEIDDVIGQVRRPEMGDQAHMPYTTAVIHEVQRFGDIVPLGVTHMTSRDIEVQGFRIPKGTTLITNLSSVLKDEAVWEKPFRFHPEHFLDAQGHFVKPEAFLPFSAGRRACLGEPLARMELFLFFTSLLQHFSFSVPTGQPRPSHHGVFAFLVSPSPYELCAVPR
In another data set the target is Cytochrome P450 3A4 (Homo sapiens, UniProt P08684). Description: Inhibition of CYP3A4. Format: ADME.
Sequence of Cytochrome P450 3A4 (P08684 whole entry): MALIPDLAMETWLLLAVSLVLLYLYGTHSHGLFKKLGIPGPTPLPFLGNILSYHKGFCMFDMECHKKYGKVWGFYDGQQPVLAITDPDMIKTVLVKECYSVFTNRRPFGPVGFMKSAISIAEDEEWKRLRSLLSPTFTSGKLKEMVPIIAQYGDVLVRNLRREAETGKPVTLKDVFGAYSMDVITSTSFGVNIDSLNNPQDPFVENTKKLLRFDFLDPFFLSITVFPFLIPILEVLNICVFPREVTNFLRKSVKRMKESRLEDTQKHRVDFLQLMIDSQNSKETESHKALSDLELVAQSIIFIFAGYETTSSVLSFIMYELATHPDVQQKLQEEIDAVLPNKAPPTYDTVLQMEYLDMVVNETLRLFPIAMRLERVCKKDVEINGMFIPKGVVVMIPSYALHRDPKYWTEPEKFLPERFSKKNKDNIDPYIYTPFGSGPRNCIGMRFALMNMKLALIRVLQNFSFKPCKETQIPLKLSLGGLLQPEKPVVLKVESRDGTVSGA

The record followed here is ChEMBL document CHEMBL1152570, “Discovery of a series of acrylic acids and their derivatives as chemical leads for selective EP3 receptor antagonists” (Bioorg Med Chem, 2009).

Some results are limits rather than exact numbers.

Sequence of Prostaglandin E2 receptor EP4 subtype (P32240 whole entry): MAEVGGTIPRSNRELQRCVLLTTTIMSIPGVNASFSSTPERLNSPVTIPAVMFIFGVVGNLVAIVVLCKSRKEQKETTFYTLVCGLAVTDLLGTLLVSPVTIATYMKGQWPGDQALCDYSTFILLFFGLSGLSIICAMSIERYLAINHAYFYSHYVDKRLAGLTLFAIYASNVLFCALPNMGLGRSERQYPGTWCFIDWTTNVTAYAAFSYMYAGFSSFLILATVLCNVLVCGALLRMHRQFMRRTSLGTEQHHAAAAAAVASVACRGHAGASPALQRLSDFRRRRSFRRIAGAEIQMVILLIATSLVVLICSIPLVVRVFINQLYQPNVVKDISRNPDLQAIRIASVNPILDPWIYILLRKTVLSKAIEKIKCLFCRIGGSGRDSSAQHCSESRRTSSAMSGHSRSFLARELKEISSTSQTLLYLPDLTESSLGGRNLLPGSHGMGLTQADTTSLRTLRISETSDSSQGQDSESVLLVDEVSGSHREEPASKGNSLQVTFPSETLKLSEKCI

For the compound `O=C([O-])CCc1ccc(Cn2cccn2)cc1OCCc1ccc2ccccc2c1.[Na+]`, the results for the Stability in the data set on Liver microsomes [1] and with Liver microsomes [2] were 100% and 73%, respectively. The Cmax (in general, the peak of the concentration-time curve) in data set [3] is 8320 ng/mL. The AUC(0-t) (in general, the area under the concentration-time curve up to a stated or last time point) at 4 h in data set [4] amounted to 22900 ng·h/mL. In addition, the half-life (in general, the time needed for the level to fall by half in the phase considered) in [5] was 2.93 h. The compound also returned a clearance in data set [6] of 2.77 mL/min/kg. Further, the Vd in [7] came to 0.538 L/kg. Also, the bioavailability (usually dose-corrected exposure relative to a reference, in per cent) in [8] was determined as 53%.
On to `O=C(O)/C=C/c1ccc(Cn2cccn2)cc1OCCc1ccc2ccccc2c1`, for which the Ki (in general, the equilibrium dissociation constant of an inhibitor or competing ligand from its target) stood at 2900 nM in data set [9], 3300 nM in data set [10], 12 nM in [11] and 670 nM in [12]. In addition, the IC50 – broadly, the concentration needed to halve the response being measured – was 73 nM in data set [13]; more than 30000 nM against Cytochrome P450 1A2; 12800 nM on Cytochrome P450 2C9; 30000 nM against Cytochrome P450 2C19; more than 30000 nM at Cytochrome P450 2D6; more than 30000 nM against Cytochrome P450 3A4.
For `O=C(O)COCc1ccc(Cn2cccn2)cc1OCCc1ccc2ccccc2c1`, the Ki was more than 10000 nM in data set [9], 1300 nM in [10], 210 nM in [11] and more than 10000 nM in data set [12]. Moreover, the IC50 in data set [13] was found to be 540 nM.
With `O=C([O-])/C=C/c1ccc(Cn2cccn2)cc1OCCc1ccc2ccccc2c1.[Na+]`, the results for the Stability in the data set on Liver microsomes [1] and with Liver microsomes [2] were 100% and 72%, respectively. In [3], the concentration peaked (Cmax) at 943 ng/mL. In data set [4], the exposure AUC(0-t) at 4 h amounted to 1360 ng·h/mL.
In the case of `O=C(O)/C=C/c1ccc(Cn2ccnc2)cc1OCCc1ccc2ccccc2c1`, the Ki is more than 10000 nM in data set [9], more than 10000 nM in data set [10], 16 nM in data set [11] and 2200 nM in [12]. In addition, the IC50 in [13] is 50 nM; on Cytochrome P450 1A2, less than 1000 nM; on Cytochrome P450 2C9 it was less than 1000 nM; at Cytochrome P450 2C19 it was less than 1000 nM; against Cytochrome P450 2D6, 4400 nM; against Cytochrome P450 3A4 it was less than 1000 nM.
In the case of `O=C(O)CCc1ccc(Cn2cccn2)cc1OCCc1ccc2ccccc2c1`, the Ki in [9] amounted to 7100 nM; in [10], 2800 nM; in data set [11], 12 nM; in data set [12] it was 1100 nM. Besides, the IC50 in [13] was 22 nM; on Cytochrome P450 1A2, more than 30000 nM; against Cytochrome P450 2C9, 30000 nM; on Cytochrome P450 2C19 it was more than 30000 nM; on Cytochrome P450 2D6 it was more than 30000 nM; on Cytochrome P450 3A4 it was more than 30000 nM.
